Experimental data as given in ChEMBL document CHEMBL1157072 (Bioorg Med Chem, 2010).
Converted amounts (≈) assume the structure as drawn. The source made the active and inactive calls. No cut-off for these calls is given here.

Assays:
[1] = test system: Staphylococcus aureus; experiment: Upregulation of mepA gene expression in MBX-1090-resistant Staphylococcus aureus isolate d20A1 at 0.8 ug/ml by RT-PCR analysis relative to wild type; format: functional
[2] = test system: Staphylococcus aureus; experiment: Antibacterial activity against MBX-1090-resistant Staphylococcus aureus isolate d20A1 carrying shuttle vector pMC-SK with mepR gene after 16 to 20 hrs by broth microdilution method; format: functional
Procedure, shortened: (§1)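 Broth microdilution in cation-adjusted Mueller Hinton broth. Compounds were serially diluted twofold in DMSO at 50-fold final strength (2% DMSO final). The inoculum was 1 × 10^4 cells per well. Plates were incubated at 37 °C for 16–20 h, and growth was read as absorbance at 600 nm.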

[3] = test system: Staphylococcus aureus; experiment: Antibacterial activity against Staphylococcus aureus NCTC 8325 carrying expression vector pG154 with mepA gene after 16 to 20 hrs by broth microdilution method in presence of anhydrous tetracycline; format: functional
Procedure, shortened: (§2)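 Broth microdilution in cation-adjusted MHB containing anhydrous tetracycline at 100 ng/ml final to induce the pG154 expression vector. Twofold DMSO compound dilutions were used (2% DMSO final) with 1 × 10^4 cells per well. Incubation was 37 °C for 16–20 h, and absorbance was read at 600 nm.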

[4] = test system: Staphylococcus aureus; experiment: Antibacterial activity against Staphylococcus aureus NCTC 8325 after 16 to 20 hrs by broth microdilution method in presence of efflux pump inhibitor reserpine; format: functional
Procedure, shortened: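 Broth microdilution in cation-adjusted MHB with reserpine at 20 µg/ml final in the medium as efflux inhibitor. Twofold DMSO dilutions were made (2% DMSO final) with 1 × 10^4 cells per well. Incubation was 37 °C for 16–20 h, with growth read at 600 nm.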

[5] = test system: Staphylococcus aureus; experiment: Antibacterial activity against Staphylococcus aureus NCTC 8325 harboring genetic deletion of mepRA gene and carrying expression vector pG154 after 16 to 20 hrs by broth microdilution method in presence of anhydrous tetracycline; format: functional; procedure, shortened: as §2
[6] = test system: Staphylococcus aureus; experiment: Antibacterial activity against Staphylococcus aureus NCTC 8325 harboring genetic deletion of mepRA gene after 16 to 20 hrs by broth microdilution method; format: functional; procedure, shortened: as §1
[7] = test system: Staphylococcus aureus; experiment: Antibacterial activity against Staphylococcus aureus NCTC 8325 carrying shuttle vector pMC-SK with mepR gene after 16 to 20 hrs by broth microdilution method; format: functional; procedure, shortened: as §1
[8] = Selectivity ratio of MIC for MBX-1090-resistant Staphylococcus aureus isolate d20A1 to MIC for Staphylococcus aureus NCTC 8325; format: functional
Procedure, shortened: (§3)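 Ratio of resistant-mutant MIC to NCTC 8325 MIC. Both MICs came from broth microdilution in cation-adjusted MHB with 2% DMSO final and 1 × 10^4 cells per well, incubated at 37 °C for 16–20 h and read at 600 nm.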

[9] = test system: Staphylococcus aureus; experiment: Upregulation of conventional hypothetical protein mRNA expression in MBX-1090-resistant Staphylococcus aureus isolate d20A1 at 0.8 ug/ml by RT-PCR analysis relative to wild type; format: functional
[10] = test system: Staphylococcus aureus; experiment: Antibacterial activity against Staphylococcus aureus NCTC 8325 carrying expression vector pG154 after 16 to 20 hrs by broth microdilution method; format: functional; procedure, shortened: as §1
[11] = test system: Staphylococcus aureus; experiment: Antibacterial activity against Staphylococcus aureus NCTC 8325 harboring genetic deletion of mepRA gene and carrying expression vector pG154 after 16 to 20 hrs by broth microdilution method; format: functional; procedure, shortened: as §1
[12] = test system: Staphylococcus aureus; experiment: Antibacterial activity against Staphylococcus aureus NCTC 8325 harboring genetic deletion of mepRA gene and carrying expression vector pG154 with mepA gene after 16 to 20 hrs by broth microdilution method; format: functional; procedure, shortened: as §1
[13] = test system: Staphylococcus aureus; experiment: Antibacterial activity against Staphylococcus aureus NCTC 8325 harboring genetic deletion of mepRA gene and carrying expression vector pG154 with mepA gene after 16 to 20 hrs by broth microdilution method in presence of anhydrous tetracycline; format: functional; procedure, shortened: as §2
[14] = test system: Staphylococcus aureus; experiment: Antibacterial activity against Staphylococcus aureus NCTC 8325 harboring genetic deletion of mepR gene after 16 to 20 hrs by broth microdilution method; format: functional; procedure, shortened: as §1
[15] = test system: Staphylococcus aureus; experiment: Antibacterial activity against Staphylococcus aureus NCTC 8325 after 16 to 20 hrs by broth microdilution method; format: functional; procedure, shortened: as §1
[16] = test system: Staphylococcus aureus; experiment: Antibacterial activity against Staphylococcus aureus NCTC 8325 carrying expression vector pG154 with mepA gene after 16 to 20 hrs by broth microdilution method; format: functional; procedure, shortened: as §1
[17] = test system: Staphylococcus aureus; experiment: Upregulation of mepR gene expression in MBX-1090-resistant Staphylococcus aureus isolate d20A1 at 0.8 ug/ml by RT-PCR analysis relative to wild type; format: functional
[18] = Selectivity ratio of MIC for MBX-1090-resistant Staphylococcus aureus isolate d20B1 to MIC for Staphylococcus aureus NCTC 8325; format: functional; procedure, shortened: as §3
[19] = test system: Staphylococcus aureus; experiment: Antibacterial activity against Staphylococcus aureus NCTC 8325 carrying expression vector pG154 after 16 to 20 hrs by broth microdilution method in presence of anhydrous tetracycline; format: functional; procedure, shortened: as §2
[20] = test system: Staphylococcus aureus; experiment: Antibacterial activity against Staphylococcus aureus NCTC 8325 carrying shuttle vector pMC-SK after 16 to 20 hrs by broth microdilution method; format: functional; procedure, shortened: as §1
[21] = test system: Staphylococcus aureus; experiment: Induction of mepR gene expression in Staphylococcus aureus NCTC 8325 at 0.8 ug/ml by RT-PCR analysis; format: functional, organism-based
[22] = test system: Staphylococcus aureus; experiment: Antibacterial activity against MBX-1090-resistant Staphylococcus aureus isolate d20A1 carrying shuttle vector pMC-SK after 16 to 20 hrs by broth microdilution method; format: functional; procedure, shortened: as §1
[23] = test system: Staphylococcus aureus; experiment: Induction of mepA gene expression in Staphylococcus aureus NCTC 8325 at 0.8 ug/ml by RT-PCR analysis; format: functional, organism-based
Procedure, shortened: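 NCTC 8325 diluted 1/200 in TSB and grown at 37 °C (250 rpm) to OD600 0.3. 5 ml aliquots exposed 3 h to compound or DMSO (2% final), triplicate cultures pooled. RNA was DNase-treated and 1 µg primed with random hexamers for cDNA, with a no-RT control. mepA signal normalized to rho, untreated set to 1. Mean of three experiments ± SD.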

[24] = test system: Staphylococcus aureus; experiment: Downregulation of protein A gene expression in MBX-1090-resistant Staphylococcus aureus isolate d20A1 at 0.8 ug/ml by RT-PCR analysis relative to wild type; format: functional
[25] = test system: Staphylococcus aureus; experiment: Downregulation of ribD gene expression in MBX-1090-resistant Staphylococcus aureus isolate d20A1 at 0.8 ug/ml by RT-PCR analysis relative to wild type; format: functional
[26] = Selectivity ratio of MIC for MBX-1090-resistant Staphylococcus aureus isolate d20C1 to MIC for Staphylococcus aureus NCTC 8325; format: functional; procedure, shortened: as §3
[27] = Dissociation constant, pKa of the compound; format: physicochemical
[28] = test system: Staphylococcus aureus; experiment: Downregulation of ribH gene expression in MBX-1090-resistant Staphylococcus aureus isolate d20A1 at 0.8 ug/ml by RT-PCR analysis relative to wild type; format: functional
[29] = test system: Staphylococcus aureus; experiment: microbe, parasite or virus in culture; conditions: isolate d20A1
[30] = test system: Staphylococcus aureus; experiment: Upregulation of mepB gene expression in MBX-1090-resistant Staphylococcus aureus isolate d20A1 at 0.8 ug/ml by RT-PCR analysis relative to wild type; format: functional
[31] = test system: Staphylococcus aureus; experiment: Downregulation of ribA gene expression in MBX-1090-resistant Staphylococcus aureus isolate d20A1 at 0.8 ug/ml by RT-PCR analysis relative to wild type; format: functional
[32] = test system: Staphylococcus aureus; experiment: Downregulation of ribE gene expression in MBX-1090-resistant Staphylococcus aureus isolate d20A1 at 0.8 ug/ml by RT-PCR analysis relative to wild type; format: functional

## C(=C\c1cc2ccc(C3=NCCN3)cc2[nH]1)/c1cc2ccc(C3=NCCN3)cc2[nH]1
[1]
  fold change (FC): 2
[2]
  MIC: 1 µg/mL (≈ 2.53 µM)
[3]
  MIC: 8 µg/mL
[4]
  MIC: 0.5 µg/mL
[5]
  MIC: 1 µg/mL
[6]
  MIC: 1 µg/mL (≈ 2.53 µM)
[7]
  MIC: 1 µg/mL (≈ 2.53 µM)
[8]
  Selectivity ratio: 8
[9]
  fold change (FC): 15.3
[10]
  MIC: 1 µg/mL (≈ 2.53 µM)
[11]
  MIC: 1 µg/mL (≈ 2.53 µM)
[12]
  MIC: 1 µg/mL (≈ 2.53 µM)
[13]
  MIC: 4 µg/mL
[14]
  MIC: 4 µg/mL (≈ 10.1 µM)
[15]
  MIC: 1 µg/mL (≈ 2.53 µM)
[16]
  MIC: 1 µg/mL (≈ 2.53 µM)
[17]
  fold change (FC): 1.7
[18]
  Selectivity ratio: 8
[19]
  MIC: 1 µg/mL
[20]
  MIC: 1 µg/mL (≈ 2.53 µM)
[21]
  Activity: inactive
[22]
  MIC: 8 µg/mL (≈ 20.3 µM)
[23]
  Activity: inactive
[24]
  fold change (FC): 3.1
[25]
  fold change (FC): 1.4
[26]
  Selectivity ratio: 8
[27]
  pKa: 9.6
[28]
  fold change (FC): 1.9
[29]
  MIC: 8 µg/mL (≈ 20.3 µM)
[30]
  fold change (FC): 1
[31]
  fold change (FC): 3
[32]
  fold change (FC): 2.6
